Converted amounts (≈) assume the structure as drawn. The source made the active and inactive calls. No cut-off for these calls is given here.
Assays:
Calf thymus DNA [1] = experiment: Binding affinity to calf thymus DNA at 25 uM by visible and near-UV CD spectrophotometry; format: nucleic-acid assay; conditions: Bos taurus
Procedure, shortened: (§1)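 CD spectra, visible and near-UV, of 25.0 µM drug alone and with DNA (calf thymus or PM2, 0.52 mM as nucleotide phosphorus) in 0.01 M sodium phosphate, pH 7.0. Recorded at about 23° in tandem 1-cm cylindrical quartz cells. Drug concentration was set spectrophotometrically at 440 nm.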

[2] = test system: Pseudoalteromonas phage PM2; experiment: Binding affinity to bacteriophage PM2 DNA at 25 uM by visible and near-UV CD spectrophotometry; procedure, shortened: as §1
Calf thymus DNA [3] = experiment: Binding affinity to calf thymus DNA at 37.1 uM by visible and near-UV CD spectrophotometry; format: nucleic-acid assay; conditions: Bos taurus
Procedure, shortened: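 Visible/near-UV CD of 37.1 µM drug, free and with calf thymus DNA at 0.53 mM nucleotide phosphorus, in 0.01 M sodium phosphate pH 7.0 at about 23°. Tandem 1-cm quartz cells were used. Concentration was fixed from absorbance at 440 nm (ε 23585 M⁻¹ cm⁻¹).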

Bacillus subtilis = experiment: Antibacterial activity against Bacillus subtilis Marburg assessed as growth inhibition; format: functional
Staphylococcus aureus = experiment: Antibacterial activity against Penicillin-resistant Staphylococcus aureus assessed as growth inhibition; format: functional
Sarcina = experiment: Antibacterial activity against Sarcina subflava assessed as growth inhibition; format: functional
L1210 [4] = experiment: Antitumor activity against mouse L1210 cells allografted in BDF1 mouse assessed as mean survival time at 0.0125 mg/kg/injection, ip administered daily for 9 days (reference value: 9.6 days); format: functional; conditions: route intraperitoneal
L1210 [5] = experiment: Antitumor activity against mouse L1210 cells allografted in BDF1 mouse assessed as mean survival time at 0.15 mg/kg/injection, ip administered intermittently on days 1, 5 and 9 (reference value: 9.6 days); format: functional; conditions: route intraperitoneal
L1210 [6] = experiment: Antitumor activity against mouse L1210 cells allografted in BDF1 mouse assessed as mean survival time at 0.2 mg/kg/injection, ip administered as single dose (reference value: 9.6 days); format: functional; conditions: route intraperitoneal
L1210 [7] = experiment: Antitumor activity against mouse L1210 cells allografted in BDF1 mouse assessed as increase in life span at 0.0125 mg/kg/injection, ip administered daily for 9 days; format: functional; conditions: 216 h, route intraperitoneal
L1210 [8] = experiment: Antitumor activity against mouse L1210 cells allografted in BDF1 mouse assessed as increase in lifespan at 0.15 mg/kg/injection, ip administered intermittently on days 1, 5 and 9; format: functional; conditions: route intraperitoneal
L1210 [9] = experiment: Antitumor activity against mouse L1210 cells allografted in BDF1 mouse assessed as increase in life span at 0.2 mg/kg/injection, ip administered as single dose; format: functional; conditions: route intraperitoneal
P388 [10] = experiment: Antitumor activity against mouse P388 cells allografted in BDF1 mouse assessed as mean survival time at 0.1 mg/kg/injection, ip administered daily for 9 days (reference value: 10.5 days); format: functional; conditions: route intraperitoneal
Procedure, shortened: (§2)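 P388 leukaemia: 10⁶ cells implanted ip on day 0 into groups of eight male BDF mice. Dosing was ip daily on days 1–9, on days 1, 5 and 9, or as a single day-1 dose, over four- to fivefold dose ranges. Median survival time (range of deaths) and percent increase in life-span were recorded, with survivors/total counted at day 60.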

P388 [11] = experiment: Antitumor activity against mouse P388 cells allografted in BDF1 mouse assessed as mean survival time at 0.15 mg/kg/injection, ip administered intermittently on days 1, 5 and 9 (reference value: 10.5 days); format: functional; conditions: route intraperitoneal; procedure, shortened: as §2
P388 [12] = experiment: Antitumor activity against mouse P388 cells allografted in BDF1 mouse assessed as mean survival time at 0.2 mg/kg/injection, ip administered as single dose (reference value: 10.5 days); format: functional; conditions: route intraperitoneal; procedure, shortened: as §2
P388 [13] = experiment: Antitumor activity against mouse P388 cells allografted in BDF1 mouse assessed as increase in life span at 0.1 mg/kg/injection, ip administered daily for 9 days measured on day 60; format: functional; conditions: route intraperitoneal; procedure, shortened: as §2
P388 [14] = experiment: Antitumor activity against mouse P388 cells allografted in BDF1 mouse assessed as increase in life span at 0.15 mg/kg/injection, ip administered intermittently on days 1, 5 and 9 measured on day 60; format: functional; conditions: 1440 h, route intraperitoneal; procedure, shortened: as §2
P388 [15] = experiment: Antitumor activity against mouse P388 cells allografted in BDF1 mouse assessed as increase in life span at 0.2 mg/kg/injection, ip administered as single dose measured on day 60; format: functional; conditions: 1440 h, route intraperitoneal; procedure, shortened: as §2
B16 [16] = experiment: Antitumor activity against mouse B16 cells allografted in BDF1 mouse assessed as mean survival time at 0.05 mg/kg/injection, ip administered daily for 9 days (reference value: 28 days); format: functional; conditions: route intraperitoneal
Procedure, shortened: (§3)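 B16 melanoma in mice, standard screening method. Schedules were daily on days 1–9, on days 1, 5 and 9, or a single day-1 injection, each over a four- to fivefold dose range. Survival time (range of individual deaths) was recorded, percent increase in life-span computed against untreated controls, and survivors tallied.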

B16 [17] = experiment: Antitumor activity against mouse B16 cells allografted in BDF1 mouse assessed as mean survival time at 0.075 mg/kg/injection, ip administered intermittently on days 1, 5 and 9 (reference value: 28 days); format: functional; conditions: route intraperitoneal; procedure, shortened: as §3
B16 [18] = experiment: Antitumor activity against mouse B16 cells allografted in BDF1 mouse assessed as mean survival time at 0.05 mg/kg/injection, ip administered as single dose (reference value: 28 days); format: functional; conditions: route intraperitoneal; procedure, shortened: as §3
B16 [19] = experiment: Antitumor activity against mouse B16 cells allografted in BDF1 mouse assessed as increase in life span at 0.05 mg/kg/injection, ip administered daily for 9 days measured on day 60; format: functional; conditions: route intraperitoneal; procedure, shortened: as §3
B16 [20] = experiment: Antitumor activity against mouse B16 cells allografted in BDF1 mouse assessed as increase in life span at 0.075 mg/kg/injection, ip administered intermittently on days 1, 5 and 9 measured on day 60; format: functional; conditions: 1440 h, route intraperitoneal; procedure, shortened: as §3
B16 [21] = experiment: Antitumor activity against mouse B16 cells allografted in BDF1 mouse assessed as increase in life span at 0.05 mg/kg/injection, ip administered as single dose measured on day 60; format: functional; conditions: 1440 h, route intraperitoneal; procedure, shortened: as §3

Structure (SMILES): Cc1c2oc3c(C)ccc(C(=O)N[C@H]4CNC(=O)[C@H](C(C)C)N(C)C(=O)CN(C)C(=O)[C@@H]5CCCN5C(=O)[C@@H](C(C)C)NC4=O)c3nc-2c(C(=O)N[C@H]2CNC(=O)[C@H](C(C)C)N(C)C(=O)CN(C)C(=O)[C@@H]3CCCN3C(=O)[C@@H](C(C)C)NC2=O)c(N)c1=O
- Activity (Calf thymus DNA [1]): Active
- Activity [2]: Active
- Activity (Calf thymus DNA [3]): Active
- MIC (Bacillus subtilis): 0.9 µg/mL (≈ 0.734 µM)
- IC50 (Bacillus subtilis; read-out: ID50 (the source's name)): 0.4 µg/mL (≈ 0.326 µM)
- MIC (Staphylococcus aureus): 0.35 µg/mL (≈ 0.286 µM)
- MIC (Sarcina): 0.35 µg/mL (≈ 0.286 µM)
- MST (L1210 [4]): 11.2 days
- MST (L1210 [5]): 11 days
- MST (L1210 [6]): 11.8 days
- ILS at 0.0125 mg/kg (L1210 [7]): 17%
- ILS at 0.15 mg/kg (L1210 [8]): 14%
- ILS at 0.2 mg/kg (L1210 [9]): 22%
- MST (P388 [10]): 14.5 days
- MST (P388 [11]): 14 days
- MST (P388 [12]): 14 days
- ILS at 0.1 mg/kg (P388 [13]): 38%
- ILS at 0.15 mg/kg (P388 [14]): 33%
- ILS at 0.2 mg/kg (P388 [15]): 33%
- MST (B16 [16]): 30 days
- MST (B16 [17]): 32 days
- MST (B16 [18]): 29 days
- ILS at 0.05 mg/kg (B16 [19]): 7%
- ILS at 0.075 mg/kg (B16 [20]): 14%
- ILS at 0.05 mg/kg (B16 [21]): 4%

Reference: ChEMBL document CHEMBL3272019, “Synthesis and some properties and antitumor effects of the actinomycin lactam analog, (di(1-L-alpha, beta-diaminopropionic))actinomycin D1” (1976)
